Source: PubChem BioAssay
GalR3 antag – blocks the human galanin receptor 3. O60755. HEK293 GalR3-CNG cAMP membrane potential fluorescence; galR3 body fused to GalR1 C-terminus. inhibition, % at 3 µM. actives 0.44% (n = 360,000);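 active = inhibition above the screen-wide average plus 3 SD, cut at about 13% in these data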;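 note: forskolin and galanin both at EC90 stimulate the cells; cAMP rise reported by CNG channel membrane potential dye signal; 0% = forskolin plus galanin with DMSO and 100% = forskolin alone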
OX1R antag-1 – OX1R (human) antagonism; O43613; OX1R-expressing cells, FRET antagonist read-out; inhibition, % at 6.6 µM; actives 1.8% (n = 330,000); AID 485270; in the data active = inhibition mostly above about 38%, no sharp cut-off; inactive = mostly below about 40%;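 note: 0% = agonist challenge alone and 100% = reference antagonist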
Target sequence (O43613 whole entry, looked up): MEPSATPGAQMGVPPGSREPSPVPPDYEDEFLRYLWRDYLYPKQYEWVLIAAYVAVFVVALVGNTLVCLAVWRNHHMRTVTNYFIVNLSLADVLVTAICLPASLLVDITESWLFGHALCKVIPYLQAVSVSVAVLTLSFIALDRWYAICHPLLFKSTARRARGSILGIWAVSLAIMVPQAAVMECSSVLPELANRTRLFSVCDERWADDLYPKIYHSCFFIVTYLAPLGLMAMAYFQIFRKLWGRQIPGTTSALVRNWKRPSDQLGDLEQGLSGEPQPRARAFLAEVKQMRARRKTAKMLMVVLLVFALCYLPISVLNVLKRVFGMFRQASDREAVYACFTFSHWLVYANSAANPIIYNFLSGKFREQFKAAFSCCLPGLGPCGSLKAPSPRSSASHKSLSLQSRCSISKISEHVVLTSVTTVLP
TAAR1 ag – agonists of human TAAR1; AID 624467; CHO RD-HGA16 TAAR1, Fluo-8 calcium fluorescence; vehicle wells 0%, saturating PEA agonist 100%; Q96RJ0; activation, % at 3 µM; actives 0.99% (n = 360,000);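 active = activation above the mean activation of all test compounds in the run plus 3 SD, cut at about 38% in these data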
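Assay system: CHO-derived RD-HGA16 cells with stable Gα16 and human TAAR1; timing: 17-24 h seeding, 75 min 37 °C dye, 30 min RT; read-out: % activation from peak over basal fluorescence ratio, DMSO-to-PEA scaled; measured by: kinetic Fluo-8 calcium fluorescence; benchmarks: low control DMSO, high control PEA (EC100); doses: 3 µM single concentration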
CHO parental Ca – counter-screen for OX1R antagonists: effect in parental CHO cells. parental CHO-K1, ATP-induced calcium, Fluo-8 fluorescence. inhibition, % at 5.6 µM. actives 0.63% (n = 330,000). AID 463079;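 active = inhibition above that plate's mean sample inhibition plus 3 SD, cut at about 26% in these data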;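 note: 0% = ATP-challenged DMSO wells and 100% = DMSO wells without ATP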
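test system = CHO parental line | reagent = ATP stimulus | measured by = intracellular calcium via Fluo-8 no-wash fluorescent dye | control set = ATP and no-ATP DMSO wells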
TAAR1 antag – human TAAR1 antagonism | Q96RJ0 | CHO RD-HGA16 TAAR1, Fluo-8 calcium fluorescence, antagonist | inhibition, % at 3 µM | actives 1.5% (n = 360,000) | AID 624466;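 active = inhibition above a per-plate cutoff, the mean inhibition of test compounds on that plate plus 3 SD, cut at about 49% in these data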;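 note: 0% = DMSO plus EC80 beta-PEA response and 100% = DMSO alone without agonist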
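Material: RD-HGA16 CHO cells with stable hTAAR1 and Gα16; Dosing: single nominal final test compound concentration of 3 µM; Schedule: seeding 17-24 h prior, 75-min 37 °C, 30-min RT dye loading; Detection: kinetic Fluo-8 calcium fluorescence measurement; Measure: % inhibition from peak post-agonist over basal fluorescence ratio; Benchmarks: vehicle and agonist controls.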
OX1R antag-2 – antagonists of human orexin 1 receptor. inhibition, % at 5 µM. actives 0.43% (n = 330,000). O43613. CHO/OX1R cells, Fluo-8 calcium fluorescence, orexin A;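 active = inhibition above its plate's threshold, mean inhibition of all tested compounds on the plate plus 3 SD, cut at about 37% in these data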;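 note: 0% = orexin A challenge wells and 100% = SB-334867-A antagonist wells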
OX1R HTRF confirm – OX1R (human) antagonism, HTRF confirmed | inhibition, % at 6.6 µM | shares compounds with OX1R antag-1 | AID 492964 | actives 49% (n = 1,800) | OX1R-expressing cells, HTRF antagonist assay; in the data active = inhibition above about 55%;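 note: CHO cells expressing OX1R stimulated with orexin A at about EC80; 0% = agonist challenge alone and 100% = reference antagonist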
CHO-K1 HTRF cnt – signal in parental CHO-K1 cells, OX1R antagonist counter-screen; shares compounds with OX1R antag-1; HTRF counterscreen; inhibition, % at 6.6 µM; actives 48% (n = 1,800); in the data active = inhibition above about 17%;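 note: 0% = agonist challenge with vehicle and 100% = vehicle alone without agonist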
* hit, by the source's call; nt = no result given. Shown are actives, neighbours in structure and some others; about 4.3% of the full set was active somewhere.

SMILES	GalR3 antag	OX1R antag-1	TAAR1 ag	CHO parental Ca	TAAR1 antag	OX1R antag-2	OX1R HTRF confirm	CHO-K1 HTRF cnt
CC(OC(=O)c1cccc(-n2cnnn2)c1)C(=O)c1ccccc1 (stereo not drawn)	-2	17	11	-4	-3	-23	nt	nt
CN1C(=O)C(C)(C)c2cc(S(=O)(=O)N3CCCC3C(=O)NCc3ccc(F)cc3)ccc21 (stereo not drawn)	1	78*	3	-15	-3	-29	20	-4
COc1ccc(NC(=O)c2ccc(NCC3CCCO3)c([N+](=O)[O-])c2)cc1 (stereo not drawn)	-5	77*	6	0	18	5	29	18*
O=C(Nc1cccnc1)c1ccc([N+](=O)[O-])o1	-3	79*	0	-3	8	-1	58*	88*
OCc1cn(-c2ccccc2)nc1-c1cc2ccccc2o1	1	81*	-5	0	12	-13	35	12
O=C(O)c1cccc(NC2=C(n3nnc4ccccc43)C(=O)c3ccccc3C2=O)c1	-2	148*	2	-7	-10	6	94*	95*
CC1CN(C)C(C)C/C1=N\Oc1ccc([N+](=O)[O-])cc1 (stereo not drawn)	-5	11	13	-1	2	-32	nt	nt
O=C(O)c1ccccc1C(=O)OCCc1cc2ccccc2c(=O)o1	-2	13	5	-7	-24	1	nt	nt
COc1ccc(S(=O)(=O)Nc2c(O)ccc3ccccc23)cc1OC	-3	77*	3	-6	-12	4	72*	7
CCOC(=O)c1cc2[nH]c3ccccc3c2[n+](-c2ccc([N+](=O)[O-])cc2)c1C	-8	114*	0	-9	-4	-8	53	75*
Cc1cc(O)cc(=O)n1-c1cc(C(F)(F)F)cc(C(F)(F)F)c1	-6	nt	3	nt	1	nt	nt	nt
COC(=O)/C=c1/s/c(=C(/C#N)C(=O)N2CCOCC2)n(-c2ccccc2)c1=O	-5	118*	6	-7	-6	-2	38	49*
COc1cc(NC(=O)c2cccs2)c(OC)cc1NC(=O)CCC(=O)Nc1ccc(C)cc1	-8	4	-1	-18	8	-30	nt	nt
O=C(NC1CCCC1)[C@@H]1CCCN1C(=O)[C@H](Cc1cccnc1)NC(=O)N1CCOCC1	2	nt	3	nt	-6	nt	nt	nt
COC(=O)C1=C(C)N(Cc2ccccc2C(F)(F)F)C(=NCc2cc(OC)c(OC)c(OC)c2)NC1c1cccc(C(F)(F)F)c1 (stereo not drawn)	-3	nt	7	nt	-12	nt	nt	nt
CSc1ccccc1NC(=O)CN(C)Cc1ccc(Br)cc1	-3	16	5	-32	16	-38	nt	nt
CC(C)CNc1cccc2c1S(=O)(=O)N[C@@H](CC(C)C)CO2	0	nt	1	nt	-11	nt	nt	nt
Cc1ccc(NCC(=O)N=Nc2c(O)n(C)c3ccccc23)cc1	-6	95*	1	11	5	-4	38	32*
O=C1/C(=N\S(=O)(=O)c2cccs2)C([n+]2ccccc2)=C([O-])c2ccccc21	-5	94*	2	-8	-30	-8	78*	119*
CCc1noc(C)c1C(=O)OC(C)C(=O)Nc1ccc(Cl)cn1 (stereo not drawn)	-6	8	5	-30	12	-21	nt	nt
N#CCCn1c(O)c(N=NC(=O)CNC(=O)c2cccs2)c2ccccc21	-2	93*	1	-8	0	-22	38	50*
CCCn1nc([N+](=O)[O-])c(C(C#N)c2nc3ccccc3o2)c(Cl)c1=O (stereo not drawn)	-1	87*	0	-15	-2	-1	46	22*
Cc1cc(C)nc(NC(=O)c2cc([N+](=O)[O-])cc([N+](=O)[O-])c2)n1	-3	111*	0	-4	3	-4	44	68*
COc1ccc(-c2cc(=O)c3ccccc3s2)cc1	-11	83*	0	-20	1	-12	85*	4
COC(=O)c1c(NC(=O)COC(=O)c2ccc(Cl)nc2)sc(C)c1C	-1	8	0	-9	-3	-6	nt	nt
SMILES	GalR3 antag	OX1R antag-1	TAAR1 ag	CHO parental Ca	TAAR1 antag	OX1R antag-2	OX1R HTRF confirm	CHO-K1 HTRF cnt
CN1CCN(Cc2c(O)ccc3cc(-c4ccccn4)c(=O)oc23)CC1	-2	81*	2	-22	-16	-16	49	33*
CCOC(=O)c1sc(NC(=O)Nc2ccccc2Cl)cc1C	1	78*	6	-6	22	0	53	8
O=Nc1ccc(O)c2ncccc12	1	105*	2	-7	-30	0	45	39*
Cc1ccc(S(=O)(=O)N2[C@@H](c3ccc(F)cc3)C(C(=O)O)=C[C@H]2CC2CCCC2)cc1	-7	30	1	-28	8	-9	nt	nt
O=c1[nH]c2ccc(NC(=S)Nc3ccccc3)cc2[nH]1	-2	26	7	-18	-8	-17	nt	nt
Cc1ccc([N+](=O)[O-])cc1CN1CCN(c2ncc(Cc3ccccc3)cn2)CC1	-4	nt	0	nt	-23	nt	nt	nt
Cc1ccc(-c2ccccc2NC(=O)CS(=O)CC(=O)Nc2ccc(C)c(Cl)c2)o1 (stereo not drawn)	-8	82*	6	6	-5	11	43	7
CCN(Cc1cc2ccccc2[nH]c1=O)S(=O)(=O)c1ccc(OC)cc1	3	-2	6	-22	-18	-16	nt	nt
COC(=O)c1cc(C)nc2c1C(=O)C(=O)C=C2N1CCOCC1	-14	99*	7	-8	29	-12	79*	114*
COc1cc(/C=N/Nc2nncn2N)ccc1OCc1c(C)no[n+]1[O-]	1	89*	-1	-7	4	-22	19	18*
COc1ccc(C2CCN(Cc3cccnc3)CC2O)cc1 (stereo not drawn)	-3	96*	7	-5	-18	-16	16	3
COc1cccc2cc(-c3nc4ccccc4o3)c(=O)oc12	-6	123*	5	-22	0	0	25	18*
Cc1cccc(NC(=O)c2nc[nH]c2C(=O)N2CCC(C)CC2)c1	-4	3	5	-15	13	-18	nt	nt
COc1cc(/C=C/C(=O)OCC(=O)NC(=O)NC(C)C)cc(S(=O)(=O)N2CCc3ccccc32)c1OC	-11	-5	-1	-13	-30	-10	nt	nt
CCOC(=O)c1cc2c(=O)n3ccccc3nc2n(CC2CCCO2)c1=NC(=O)/C=C/c1ccccc1 (stereo not drawn)	0	119*	8	-22	31	-21	46	42*
COc1ccc(C(CCNCc2ccccc2)c2ccc(F)cc2)cc1 (stereo not drawn)	-6	2	25	-17	19	-39	nt	nt
CC(C)[C@H](NC(=O)c1ccccc1)C(=O)OCC(=O)c1ccc(S(=O)(=O)N2CCCCC2)cc1	-3	12	1	-19	-12	-30	nt	nt
